From ChEMBL document CHEMBL4699398, “The synthesis and biological evaluation of sanguinarine derivatives as anti-non-small cell lung cancer agents” (RSC Med Chem, 2020)
The source made the active and inactive calls. The rule behind the calls is not given here.

How the values were obtained:
[1] = test system: A549; assay: Induction of apoptosis in human A549 cells assessed as viable cells at 0.3 uM after 48 hrs by Annexin V-FITC/7-AAD staining based flow cytometric method (reference value: 93.10 %); format: functional; conditions: read-out: Activity
[2] = test system: NCI-H1975; assay: Induction of cell cycle arrest in human H1975 cells assessed as accumulation in G0/G1 phase at 0.3 uM incubated for 24 hrs by […] propidium iodide staining based flow cytometry (reference value: 62.86 %); format: functional
[3] = test system: NCI-H1975; assay: Antiproliferative activity against human H1975 cells assessed as inhibition of cell growth incubated for 72 hrs by CCK-8 assay; conditions: NCI-H1975, 72 h
[4] = test system: A549; assay: Induction of cell cycle arrest in human A549 cells assessed as accumulation in G0/G1 phase at 1 uM incubated for 24 hrs by […] propidium iodide staining based flow cytometry (reference value: 63.11 %); format: functional
[5] = test system: A549; assay: Induction of apoptosis in human A549 cells assessed as necrotic cells at 3 uM after 48 hrs by Annexin V-FITC/7-AAD staining based flow cytometric method (reference value: 0.70 %); format: functional
[6] = test system: NCI-H1975; assay: Induction of cell cycle arrest in human H1975 cells assessed as accumulation in G0/G1 phase at 3 uM incubated for 24 hrs by […] propidium iodide staining based flow cytometry (reference value: 62.86 %); format: functional
[7] = test system: A549; assay: Induction of apoptosis in human A549 cells assessed as increase in Akt level at 0.1 to 3 uM incubated for 24 hrs by Western blot analysis; format: functional, cell-based; conditions: dose microM 0.1-3, time 24.0 hrs
Method in brief: (§1)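 After treatment, cells harvested and lysed in RIPA buffer; equal protein loaded on 12% SDS-PAGE and transferred to PVDF; blocked in 5% milk 2 h at room temperature; primary antibodies (AKT, p-AKT, cleaved caspase-3, cleaved caspase-9, PARP; GAPDH loading control) overnight at 4 °C; HRP secondaries 2 h at room temperature; chemiluminescent detection.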

[8] = test system: A549; assay: Induction of apoptosis in human A549 cells assessed as increase in cleaved caspase-9 level at 0.1 to 3 uM incubated for 24 hrs by Western blot analysis; format: functional, cell-based; conditions: dose microM 0.1-3, time 24.0 hrs; method in brief: as §1
[9] = test system: A549; assay: Induction of apoptosis in human A549 cells assessed as late apoptotic cells at 0.3 uM after 48 hrs by Annexin V-FITC/7-AAD staining based flow cytometric method (reference value: 2.94 %); format: functional
[10] = test system: NCI-H1975; assay: Induction of apoptosis in human H1975 cells assessed as increase in cleaved PARP level at 0.1 to 3 uM after 24 hrs by Western blot analysis; format: functional, cell-based; conditions: dose microM 0.1-3, time 24.0 hrs; method in brief: as §1
[11] = test system: A549; assay: Induction of cell cycle arrest in human A549 cells assessed as accumulation in G2/M phase at 0.3 uM incubated for 24 hrs by […] propidium iodide staining based flow cytometry (reference value: 22.46 %); format: functional
[12] = test system: NCI-H1975; assay: Induction of cell cycle arrest in human H1975 cells assessed as accumulation in S phase at 0.3 uM incubated for 24 hrs by […] propidium iodide staining based flow cytometry (reference value: 14.13 %); format: functional
[13] = test system: A549; assay: Induction of apoptosis in human A549 cells assessed as increase in phosphorylated Akt level at 0.1 to 3 uM incubated for 24 hrs by Western blot analysis; format: functional, cell-based; conditions: dose microM 0.1-3, time 24.0 hrs; method in brief: as §1
[14] = test system: NCI-H1975; assay: Induction of apoptosis in human H1975 cells assessed as necrotic cells at 0.3 uM after 48 hrs by Annexin V-FITC/7-AAD staining based flow cytometric method (reference value: 0.85 %); format: functional
[15] = test system: A549; assay: Induction of apoptosis in human A549 cells assessed as increase in cleaved caspase-3 level at 0.1 to 3 uM incubated for 24 hrs by Western blot analysis; format: functional, cell-based; conditions: dose microM 0.1-3, time 24.0 hrs; method in brief: as §1
[16] = test system: NCI-H1975; assay: Induction of apoptosis in human H1975 cells assessed as late apoptotic cells at 3 uM after 48 hrs by Annexin V-FITC/7-AAD staining based flow cytometric method (reference value: 4.63 %); format: functional
[17] = test system: A549; assay: Induction of apoptosis in human A549 cells assessed as early apoptotic cells at 0.3 uM after 48 hrs by Annexin V-FITC/7-AAD staining based flow cytometric method (reference value: 3.26 %); format: functional
[18] = test system: NCI-H1975; assay: Induction of apoptosis in human H1975 cells assessed as increase in ROS production incubated for 20 mins by DCFH-DA staining based flow cytometry analysis; format: functional, cell-based; conditions: dose microM 0.3-3, time 20.0 min
Method in brief: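 At 20 min after compound treatment, cells washed in PBS and loaded with 10 μM DCFH-DA in phenol red-free DMEM for 30 min at 37 °C in the dark; washed three times with PBS; DCF fluorescence of ROS-positive cells measured by flow cytometry with excitation at 488 nm.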

[19] = test system: A549; assay: Induction of apoptosis in human A549 cells assessed as late apoptotic cells at 1 uM after 48 hrs by Annexin V-FITC/7-AAD staining based flow cytometric method (reference value: 2.94 %); format: functional
[20] = test system: A549; assay: Induction of apoptosis in human A549 cells assessed as late apoptotic cells at 3 uM after 48 hrs by Annexin V-FITC/7-AAD staining based flow cytometric method (reference value: 2.94 %); format: functional
[21] = test system: NCI-H1975; assay: Induction of apoptosis in human H1975 cells assessed as increase in phosphorylated Akt level at 0.1 to 3 uM incubated for 24 hrs by Western blot analysis; format: functional, cell-based; conditions: dose microM 0.1-3, time 24.0 hrs; method in brief: as §1
[22] = test system: NCI-H1975; assay: Induction of apoptosis in human H1975 cells assessed as increase in Akt level at 0.1 to 3 uM incubated for 24 hrs by Western blot analysis; format: functional, cell-based; conditions: dose microM 0.1-3, time 24.0 hrs; method in brief: as §1
[23] = test system: NCI-H1975; assay: Induction of apoptosis in human H1975 cells assessed as viable cells at 0.3 uM after 48 hrs by Annexin V-FITC/7-AAD staining based flow cytometric method (reference value: 88.02 %); format: functional; conditions: read-out: Activity
[24] = test system: A549; assay: Induction of cell cycle arrest in human A549 cells assessed as accumulation in G0/G1 phase at 0.3 uM incubated for 24 hrs by […] propidium iodide staining based flow cytometry (reference value: 63.11 %); format: functional
[25] = test system: A549; assay: Induction of cell cycle arrest in human A549 cells assessed as accumulation in G2/M phase at 1 uM incubated for 24 hrs by […] propidium iodide staining based flow cytometry (reference value: 22.46 %); format: functional
[26] = test system: A549; assay: Induction of cell cycle arrest in human A549 cells assessed as accumulation in S phase at 1 uM incubated for 24 hrs by […] propidium iodide staining based flow cytometry (reference value: 14.16 %); format: functional
[27] = test system: A549; assay: Induction of apoptosis in human A549 cells assessed as necrotic cells at 1 uM after 48 hrs by Annexin V-FITC/7-AAD staining based flow cytometric method (reference value: 0.70 %); format: functional
[28] = test system: NCI-H1975; assay: Induction of apoptosis in human H1975 cells assessed as early apoptotic cells at 3 uM after 48 hrs by Annexin V-FITC/7-AAD staining based flow cytometric method (reference value: 6.50 %); format: functional
[29] = test system: NCI-H1975; assay: Induction of apoptosis in human H1975 cells assessed as early apoptotic cells at 0.3 uM after 48 hrs by Annexin V-FITC/7-AAD staining based flow cytometric method (reference value: 6.50 %); format: functional
[30] = test system: A549; assay: Antiproliferative activity against human A549 cells assessed as inhibition of cell growth incubated for 72 hrs by CCK-8 assay; conditions: A549, 72 h

With `CN1c2c(ccc3cc4c(cc23)OCO4)-c2ccc3c(c2C1N1CCOCC1)OCO3` (stereo not given) the viability at 0.3 µM [1] was 79.4%, the Activity [2] was 62.04% and the IC50 [3] was 1.16 µM. The Activity [4] was 70.03%, the Activity [5] was 1.65% and the Activity [6] was 77.7%. For the same compound, the Activity [7] was “Active”, the Activity [8] was “Active” and the Activity [9] was 6.92%. For the same compound, the Activity [10] was “Active”, the Activity [11] was 20.27% and the Activity [12] was 14.07%. For the same compound, the Activity [13] was “Active”, the Activity [14] was 0.98% and the Activity [15] was “Active”. The Activity [16] was 90.5%, the Activity [17] was 4.92% and the Activity [18] was “Dose-dependent effect”. For the same compound, the Activity [19] was 9.4%, the Activity [20] was 93.73% and the Activity [21] was “Active”. The Activity [22] was “Active”, the viability at 0.3 µM [23] was 82.5% and the Activity [24] was 64.85%. It also gave an Activity [25] of 14.29%, an Activity [26] of 15.64% and an Activity [27] of 4.23%. For the same compound, the Activity [28] was 3.11%, the Activity [29] was 10.94% and the IC50 [30] was 1.79 µM.
